This passage reports solubility, inhibition and Activity results from ChEMBL document CHEMBL1154190, “Development and screening of water-soluble analogues of progesterone and allopregnanolone in models of brain injury” (J Med Chem, 2009).

Data set [1] in a line: Solubility in phosphate buffered saline. In kind it is physicochemical. The method in brief:
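Compound added in small portions to phosphate buffered saline at room temperature with stirring until a visible saturation end point; solubility reported as mg/mL.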

The nature of data set [2]: Inhibition of glutamate-induced excitotoxicity in rat E18 cells assessed as reduction in cell death at 5 uM pretreated for 24 hrs before glutamate challenge measured after 24 hrs by MTT assay. The class given is functional. The method in brief:
(§1)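 Rat E18 primary cortical cells cultured 8-10 days in neurobasal medium, pretreated 24 h with compound (tested at 0.1-80 μM, DMSO <5 μL/mL medium), then glutamate 0.5 μM (in PBS pH 7.4) added for a further 24 h with compound still present. Viability by MTT formazan photometry; reduction in cell death vs glutamate-only control, mean ± SEM, ANOVA/Dunnett, p < 0.05.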

The test system of a further data set is Rattus norvegicus. The data set is described as follows: Neuroprotective effect against traumatic brain injury-induced cerebral edema in rat assessed as decrease in edema level at 8 mg/kg administered intraperitoneally 1 hr post-TBI followed by second sc dose at 6 hrs post-TBI measured after 24 hrs relative to control. In kind it is functional. Further details: scale not given: the % may be the effect or the level left. To be noted: route intraperitoneal at 1 h, then subcutaneous at 6 h. The essentials:
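Bilateral medial frontal cortex contusion made with a pneumatic impactor in rats under isoflurane (5% induction, 2% maintenance, N₂O/O₂), body temperature held with a heating blanket. Dosing: 8 mg/kg in 22.5% w/v 2-hydroxypropyl-β-cyclodextrin, IP at 1 h, then SC at 6 h. Sham and vehicle groups included. At 24 h, pentobarbital overdose; pericontusional tissue dried at 60 °C, 0.3 atm for 24 h. Water % = (wet−dry)/wet×100; decrease vs vehicle, mean ± SEM.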

Data set [3] is described as follows: Inhibition of glutamate-induced excitotoxicity in rat E18 cells assessed as reduction in cell death at 20 uM pretreated for 24 hrs before glutamate challenge measured after 24 hrs by MTT assay. In kind it is functional. The essentials: (§2)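 Rat E18 primary cortical neurons cultured 8-10 days in neurobasal medium, pretreated 24 h with compound (0.1-80 μM, DMSO, final DMSO <5 μL/mL), then glutamate 0.5 μM (in PBS pH 7.4) for 24 h with compound still present. Viability read by MTT formazan photometry; % reduction in cell death vs glutamate control, mean ± SEM, ANOVA with Dunnett's test.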

The nature of data set [4]: Inhibition of glutamate-induced excitotoxicity in rat E18 cells assessed as reduction in cell death at 10 uM pretreated for 24 hrs before glutamate challenge measured after 24 hrs by MTT assay. In kind it is functional. The method in brief:
as §1

Data set [5] can be described thus: Inhibition of glutamate-induced excitotoxicity in rat E18 cells assessed as reduction in cell death at 80 uM pretreated for 24 hrs before glutamate challenge measured after 24 hrs by MTT assay. In kind it is functional. The method in brief:
as §2

Where [6] appears, read: phosphate buffered saline, read-out: solubility.

Each structure is given as a SMILES string.

As to `CC(=O)[C@H]1CC[C@H]2[C@@H]3CCC4=C[C@@H](OC(=O)[C@@H]5CCCN5)CC[C@]4(C)[C@H]3CC[C@]12C.Cl`, in data set [1] (setting [6]), the solubility is 1530 µg/mL. Moreover, in data set [2], the inhibition at 5 µM is 15%.
For `CC(=O)[C@H]1CC[C@H]2[C@@H]3CC[C@H]4C[C@@H](OC(=O)[C@@H](N)C(C)C)CC[C@]4(C)[C@H]3CC[C@]12C.Cl`, in the data set on Rattus norvegicus, the Activity amounted to 40%. Further, the solubility in data set [1] (setting [6]) was less than 50 µg/mL.
With `CC(=O)[C@H]1CC[C@H]2[C@@H]3CCC4=C/C(=N/OC(=O)[C@@H](N)C(C)C)CC[C@]4(C)[C@H]3CC[C@]12C.Cl`, the Activity with Rattus norvegicus came to 57%. This compound came in with a solubility in data set [1] (buffer) of 13000 µg/mL. In addition, the inhibition at 5 µM in data set [2] came to 27%.
As to `CC(=O)[C@H]1CC[C@H]2[C@@H]3CCC4=C[C@@H](OC(=O)[C@H](C)N)CC[C@]4(C)[C@H]3CC[C@]12C.Cl`, in data set [1] (setting [6]), the solubility is 3340 µg/mL. Moreover, the inhibition at 5 µM in data set [2] was found to be 13%.
Take `CC(=O)[C@H]1CC[C@H]2[C@@H]3CC[C@@H]4C[C@H](OC(=O)[C@@H](N)C(C)C)CC[C@]4(C)[C@H]3CC[C@]12C.Cl`: the Activity in the data set on Rattus norvegicus was 31%. Further, the solubility in data set [1] (setting [6]) was 300 µg/mL.
The like results for `CC(=O)[C@H]1CC[C@H]2[C@@H]3CC[C@H]4C[C@H](OC(=O)[C@@H](N)C(C)C)CC[C@]4(C)[C@H]3CC[C@]12C.Cl` were, in that order, 49% and less than 50 µg/mL.
On to `CC(=O)[C@H]1CC[C@H]2[C@@H]3CCC4=CC(=O)CC[C@]4(C)[C@H]3CC[C@]12C` [PROGESTERONE], for which the Activity in the data set on Rattus norvegicus stood at 60%. Further, in data set [1] (setting [6]), the solubility is less than 50 µg/mL. The inhibition at 20 µM in data set [3] was 42%. Further, in data set [2], the inhibition at 5 µM was 4%.
In the case of `CC(=O)[C@H]1CC[C@H]2[C@@H]3CCC4=C[C@@H](OC(=O)[C@@H](N)C(C)C)CC[C@]4(C)[C@H]3CC[C@]12C.Cl`, in data set [1] (setting [6]), the solubility worked out at 3850 µg/mL. The inhibition at 5 µM in data set [2] was 8%.
As for `CC(C)[C@H](N)C(=O)O[C@@H](C)[C@H]1CC[C@H]2[C@@H]3CCC4=CC(=O)CC[C@]4(C)[C@H]3CC[C@]12C`, the inhibition at 5 µM in data set [2] is 23%. The inhibition at 10 µM in data set [4] stood at 30%.
Turning to `CC(=O)[C@H]1CC[C@H]2[C@@H]3CC[C@H]4C[C@H](O)CC[C@]4(C)[C@H]3CC[C@]12C` [BREXANOLONE], in data set [1] (setting [6]), the solubility is less than 50 µg/mL. In data set [5], the inhibition at 80 µM came to 40%. For the same compound, in data set [2], the inhibition at 5 µM is -3%.
`CC(=O)[C@H]1CC[C@H]2[C@@H]3CCC4=C/C(=N\OC(=O)[C@@H](N)C(C)C)CC[C@]4(C)[C@H]3CC[C@]12C.Cl`: in the data set on Rattus norvegicus, the Activity is on record as 75%. Further, in data set [1] (setting [6]), the solubility was found to be 15200 µg/mL. The inhibition at 5 µM in data set [2] was 34%.
On to `CC(=O)[C@H]1CC[C@H]2[C@@H]3CC[C@@H]4C[C@@H](OC(=O)[C@@H](N)C(C)C)CC[C@]4(C)[C@H]3CC[C@]12C.Cl`, for which the Activity with Rattus norvegicus was 11%. Further, the solubility in data set [1] (setting [6]) is less than 50 µg/mL.
Take `CC(=O)[C@H]1CC[C@H]2[C@@H]3CCC4=C[C@@H](OC(=O)[C@@H](N)Cc5c[nH]c6ccccc56)CC[C@]4(C)[C@H]3CC[C@]12C`: in data set [2], the inhibition at 5 µM was 1%.
For the compound `CC(=O)[C@H]1CC[C@H]2[C@@H]3CCC4=C[C@@H](OC(=O)[C@@H](N)Cc5ccccc5)CC[C@]4(C)[C@H]3CC[C@]12C.Cl`, the solubility in data set [1] (setting [6]) came out at 610 µg/mL.
